Measurements taken from ChEMBL document CHEMBL1139486, “Novel benzopyridothiadiazepines as potential active antitumor agents” (J Med Chem, 2005).

Experiments:
L1210 [1] = assay: Antiproliferative activity against mouse L1210 cells after 48 hrs relative control; type: functional, cell-based; conditions: L1210, 48 h
Summary of the method: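 L1210 cells grown in RPMI 1640 with 10% fetal calf serum, 2 mM L-glutamine, penicillin/streptomycin and 10 mM HEPES (pH 7.4). Cells were exposed 48 h to graded drug concentrations, then MTT was added for 4 h at 37 °C. Formazan was dissolved in DMSO and OD read at 540 nm. IC50 came from linear regression on the linear part of the dose-response curve, in triplicate.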

L1210 [2] = assay: Cell cycle perturbations in mouse L1210 cells assessed as accumulation in 8N phase after 21 hrs at 1 uM relative to control; type: functional
IGROV-1 = assay: Antiproliferative activity against IGROV1 cells; type: functional, Homo sapiens
A549 = assay: Antiproliferative activity against A549 cells; type: functional, Homo sapiens
[3] = Antiproliferative activity against KB3-1 cells; type: functional, Homo sapiens, KB 3-1
Tubulin = assay: Inhibition of tubulin polymerization; type: protein-complex assay, Homo sapiens
L1210 [4] = assay: Cell cycle perturbations in mouse L1210 cells assessed as accumulation in G2+M phase after 21 hrs at 1 uM relative to control; type: functional
L1210 [5] = assay: Cell cycle perturbations in mouse L1210 cells assessed as accumulation in G1 phase after 21 hrs at 1 uM relative to control; type: functional
L1210 [6] = assay: Cell cycle perturbations in mouse L1210 cells assessed as accumulation in S phase after 21 hrs at 1 uM relative to control; type: functional
P388 = assay: Antiproliferative activity against P388 cells; type: functional, Mus musculus
[7] = Antiproliferative activity against adriamycin-resistant KB A1 cells; type: functional, Homo sapiens
DU-145 = assay: Antiproliferative activity against DU145 cells; type: functional, Homo sapiens
L1210 [8] = assay: Cell cycle perturbations in mouse L1210 cells assessed as accumulation in G2+M phase after 21 hrs at 2.5 uM relative to control; type: functional
L1210 [9] = assay: Cell cycle perturbations in mouse L1210 cells assessed as accumulation in G1 phase after 21 hrs at 2.5 uM relative to control; type: functional
L1210 [10] = assay: Cell cycle perturbations in mouse L1210 cells assessed as accumulation in 8N phase after 21 hrs at 2.5 uM relative to control; type: functional
L1210 [11] = assay: Cell cycle perturbations in mouse L1210 cells assessed as accumulation in S phase after 21 hrs at 2.5 uM relative to control; type: functional
L1210 [12] = assay: Cell cycle perturbations in mouse L1210 cells assessed as accumulation in G2+M phase after 21 hrs at 5 uM relative to control; type: functional
Summary of the method: (§1)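 L1210 cells in RPMI 1640 with 10% fetal calf serum, 2 mM L-glutamine, antibiotics and 10 mM HEPES (pH 7.4) were exposed for 21 h (two doubling times). They were fixed in 70% ethanol and stained 30 min at 20 °C in D-PBS with […] RNAse and […] propidium iodide. 10⁴ cells per sample were analysed by flow cytometry for % G1, S, G2+M and 8N.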

L1210 [13] = assay: Cell cycle perturbations in mouse L1210 cells assessed as accumulation in 8N phase after 21 hrs at 5 uM relative to control; type: functional; summary of the method: as §1
L1210 [14] = assay: Cell cycle perturbations in mouse L1210 cells assessed as accumulation in G1 phase after 21 hrs at 5 uM relative to control; type: functional; summary of the method: as §1
L1210 [15] = assay: Cell cycle perturbations in mouse L1210 cells assessed as accumulation in S phase after 21 hrs at 5 uM relative to control; type: functional; summary of the method: as §1
L1210 [16] = assay: Cell cycle perturbations in mouse L1210 cells assessed as accumulation in G2+M phase after 21 hrs at 2 uM relative to control; type: functional; summary of the method: as §1
L1210 [17] = assay: Cell cycle perturbations in mouse L1210 cells assessed as accumulation in S phase after 21 hrs at 2 uM relative to control; type: functional; summary of the method: as §1
L1210 [18] = assay: Cell cycle perturbations in mouse L1210 cells assessed as accumulation in 8N phase after 21 hrs at 2 uM relative to control; type: functional; summary of the method: as §1
L1210 [19] = assay: Cell cycle perturbations in mouse L1210 cells assessed as accumulation in G1 phase after 21 hrs at 2 uM relative to control; type: functional; summary of the method: as §1

Structure (SMILES) | IC50 (L1210 [1]) [µM] | further results
COc1ccc(CN2C=CC=C3C2=Nc2ccccc2S(=O)(=O)N3C)cc1 | > 10 | –
COc1ccc(CCN2C=CC=C3C2=Nc2ccccc2S(=O)(=O)N3C)cc1 | 0.3 | Activity (L1210 [2]): 54%; Activity (IGROV-1): 0.34 µM; Activity (A549): 0.45 µM; Activity [3]: 0.24 µM; IC50 (Tubulin): 3.8 µM; Activity (L1210 [4]): 32%; Activity (L1210 [5]): 6%; Activity (L1210 [6]): 8%; Activity (P388): 0.33 µM; Activity [7]: 0.3 µM; Activity (DU-145): 0.55 µM
COc1ccc(CCCN2C=CC=C3C2=Nc2ccc(Cl)cc2S(=O)(=O)N3C)cc1 | > 10 | –
COc1cc(CCN2C=CC=C3C2=Nc2ccccc2S(=O)(=O)N3C)cc(OC)c1OC | > 10 | –
CCN(CC)CCN1c2ccccc2N=C2C(=CC=CN2CCc2ccc(OC)cc2)S1(=O)=O | > 10 | –
COc1ccc(CCN2c3cc(Cl)ccc3N(C)S(=O)(=O)c3cccnc32)cc1 | > 100 | –
COc1ccc(CN2C=CC=C3C2=Nc2cc(C(F)(F)F)ccc2S(=O)(=O)N3C)cc1 | > 10 | –
COc1ccc(CCN2C=CC=C3C2=Nc2ccc(Cl)cc2S(=O)(=O)N3C)cc1 | 1.3 | Activity (L1210 [8]): 24%; Activity (L1210 [9]): 4%; Activity (L1210 [10]): 66%; Activity (L1210 [11]): 6%
COc1ccc(CCN2C=CC=C3C2=Nc2cc(OC)ccc2S(=O)(=O)N3C)cc1 | > 10 | –
COc1ccc(CCN2c3ccccc3S(=O)(=O)N(C)c3cccnc32)cc1 | > 10 | –
COc1ccc(CCCN2c3ccccc3N(C)S(=O)(=O)c3cccnc32)cc1 | > 10 | –
COc1ccc(CCN2C=CC=C3C2=Nc2cc(C)ccc2S(=O)(=O)N3C)cc1 | 1.4 | Activity (L1210 [12]): 19%; Activity (L1210 [13]): 68%; Activity (L1210 [14]): 5%; Activity (L1210 [15]): 8%
CN1C2=CC=CN(CCc3ccc(OCc4ccccc4)cc3)C2=Nc2ccccc2S1(=O)=O | > 10 | –
COc1cc(CCN2c3ccccc3S(=O)(=O)N(C)c3cccnc32)cc(OC)c1OC | > 10 | –
COc1ccc(CCN2c3cc(OC)ccc3N(C)S(=O)(=O)c3cccnc32)cc1 | > 10 | –
COc1ccc(CN2c3cc(C)ccc3N(C)S(=O)(=O)c3cccnc32)cc1 | 6.9 | –
COc1ccc(CN2C=CC=C3C2=Nc2ccccc2N(Cc2ccc(OC)cc2)S3(=O)=O)cc1 | > 100 | –
COc1ccc(CCN2C=CC=C3C2=Nc2ccccc2N(Cc2ccc(OC)cc2)S3(=O)=O)cc1 | > 100 | –
COc1ccc(CN2c3cc(C(F)(F)F)ccc3S(=O)(=O)N(C)c3cccnc32)cc1 | > 10 | –

Structure (SMILES) | IC50 (L1210 [1]) [µM] | further results
COc1ccc(CCN2c3ccccc3N(Cc3ccc(OC)cc3)S(=O)(=O)c3cccnc32)cc1 | > 100 | –
COc1ccc(CN2c3ccccc3N(C)S(=O)(=O)c3cccnc32)cc1 | 9.6 | –
CCN(CC)CCN1c2ccccc2N(CCc2ccc(OC)cc2)c2ncccc2S1(=O)=O | > 10 | –
COc1ccc(CCCN2C=CC=C3C2=Nc2cc(C(F)(F)F)ccc2S(=O)(=O)N3C)cc1 | > 10 | –
COc1ccc(CCN2C=CC=C3C2=Nc2cc(Cl)ccc2S(=O)(=O)N3C)cc1 | 1.3 | Activity (L1210 [12]): 26%; Activity (L1210 [13]): 61%; Activity (L1210 [14]): 7%; Activity (L1210 [15]): 6%
COc1ccc(CCN2C=CC=C3C2=Nc2cc(Cl)ccc2N(C)S3(=O)=O)cc1 | 0.19 | Activity (L1210 [2]): 63%; Activity (L1210 [4]): 19%; Activity (L1210 [5]): 8%; Activity (L1210 [6]): 10%
COc1ccc(CN2c3cc(Cl)ccc3S(=O)(=O)N(C)c3cccnc32)cc1 | > 10 | –
COc1ccc(CCCN2C=CC=C3C2=Nc2cc(Cl)ccc2S(=O)(=O)N3C)cc1 | > 10 | –
COc1ccc(CCN2C=CC=C3C2=Nc2cc(C)ccc2N(C)S3(=O)=O)cc1 | 0.41 | Activity (L1210 [16]): 12%; Activity (L1210 [17]): 2%; Activity (L1210 [18]): 84%; Activity (L1210 [19]): 2%
COc1ccc(CN2C=CC=C3C2=Nc2cc(Cl)ccc2S(=O)(=O)N3C)cc1 | 1.5 | –
COc1ccc(CN2C=CC=C3C2=Nc2cc(Cl)ccc2N(C)S3(=O)=O)cc1 | 5.4 | –
COc1ccc(CN2C=CC=C3C2=Nc2cc(OC)ccc2N(C)S3(=O)=O)cc1 | > 10 | –
COc1ccc(CCN2c3cc(Cl)ccc3S(=O)(=O)N(C)c3cccnc32)cc1 | > 10 | –
COc1ccc(CCN2c3ccccc3N(C)S(=O)(=O)c3cccnc32)cc1 | > 10 | –
COc1ccc(CCCN2C=CC=C3C2=Nc2ccccc2S(=O)(=O)N3C)cc1 | > 10 | –
COc1ccc(CN2c3cc(Cl)ccc3N(C)S(=O)(=O)c3cccnc32)cc1 | 8.7 | –
COc1ccc(CCN2C=CC=C3C2=Nc2cc(OC)ccc2N(C)S3(=O)=O)cc1 | 1.5 | Activity (L1210 [12]): 17%; Activity (L1210 [13]): 71%; Activity (L1210 [14]): 5%; Activity (L1210 [15]): 7%
COc1ccc(CN2C=CC=C3C2=Nc2ccc(Cl)cc2S(=O)(=O)N3C)cc1 | > 10 | –
COc1ccc(CCCN2C=CC=C3C2=Nc2cc(OC)ccc2S(=O)(=O)N3C)cc1 | > 50 | –

Structure (SMILES) | IC50 (L1210 [1]) [µM] | further results
COc1ccc(CN2c3cc(OC)ccc3N(C)S(=O)(=O)c3cccnc32)cc1 | 8.3 | –
COc1ccc(CN2C=CC=C3C2=Nc2ccccc2N(C)S3(=O)=O)cc1 | > 10 | –
COc1ccc(CN2C=CC=C3C2=Nc2cc(OC)ccc2S(=O)(=O)N3C)cc1 | > 50 | –
COc1ccc(CCN2C=CC=C3C2=Nc2cc(C(F)(F)F)ccc2S(=O)(=O)N3C)cc1 | > 10 | –
CN(C)CCOc1ccc(CCN2C=CC=C3C2=Nc2ccccc2S(=O)(=O)N3C)cc1 | > 10 | –
COc1ccc(CN2c3ccccc3S(=O)(=O)N(C)c3cccnc32)cc1 | > 10 | –
COc1cc(CN2c3ccccc3S(=O)(=O)N(C)c3cccnc32)cc(OC)c1OC | > 10 | –
CN1C2=CC=CN(CCc3ccc(O)cc3)C2=Nc2ccccc2S1(=O)=O | > 10 | –
COc1ccc(CN2c3ccccc3N(Cc3ccc(OC)cc3)S(=O)(=O)c3cccnc32)cc1 | > 100 | –
COc1ccc(CN2c3cc(C)ccc3S(=O)(=O)N(C)c3cccnc32)cc1 | > 10 | –
COc1ccc(CCCN2C=CC=C3C2=Nc2cc(C)ccc2S(=O)(=O)N3C)cc1 | > 10 | –
COc1ccc(CCN2c3cc(C)ccc3N(C)S(=O)(=O)c3cccnc32)cc1 | > 10 | –
COc1ccc(CCCN2C=CC=C3C2=Nc2ccccc2N(C)S3(=O)=O)cc1 | 8.3 | –
COc1cc(CN2C=CC=C3C2=Nc2ccccc2S(=O)(=O)N3C)cc(OC)c1OC | > 10 | –
COc1ccc(CN2C=CC=C3C2=Nc2cc(C)ccc2S(=O)(=O)N3C)cc1 | 9 | –
COc1ccc(CCN2c3ccc(Cl)cc3N(C)S(=O)(=O)c3cccnc32)cc1 | > 10 | –
COc1ccc(CN2C=CC=C3C2=Nc2cc(C)ccc2N(C)S3(=O)=O)cc1 | 9.2 | –
COc1ccc(CN2C=CC=C3C2=Nc2ccc(Cl)cc2N(C)S3(=O)=O)cc1 | 4.1 | –
